The test system of series [1] is Nucleic Acid. Description: Thermal denaturation of calf-thymus DNA was evaluated. The series is classed as functional. The note with it: Bos taurus. The method in brief: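 Calf thymus DNA (% GC 42) at 2 × 10^-4 M in 0.1 SSC (0.15 M NaCl/0.015 M sodium citrate, pH 7.0). Six curves at P/DNA = 0, 0.2, 0.4, 0.6, 0.8 and 1. A260 followed from 20 to 95 °C at 1 °C/min in a 10-mm cell. Tm = midpoint of the hyperchromic transition.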

The species entered for series [2] is Mus musculus. The series is described as follows: In vitro cytotoxicity against L1210 leukemia cell line. The conditions noted are these: read-out: LD50 (the source's name). The series is classed as functional. The procedure, abridged: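 L1210 mouse lymphocytic leukemia cells in RPMI 1640 with 10% (v/v) foetal calf serum, in exponential growth, seeded at 1.5 × 10^5 cells/mL in flasks; drug added at final 10^-9 to 10^-4 M for 3 days. Growth and viability counted by trypan blue staining; ID50 is the concentration inhibiting cell growth by 50% of control.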

The species named for series [3] is Homo sapiens. The series is described as follows: In vitro inhibitory activity against MCF-7 mammary cell line. The series is classed as functional. The note with it: MCF7, read-out: ID50 (the source's name). The method in brief: (§1)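 Exponentially growing cells exposed 3 days to drug at final 10^-9 to 10^-4 M. L1210: RPMI 1640 + 10% FCS, seeded 1.5 × 10^5 cells/mL in flasks. MCF7: DMEM + 10% FCS, 10^5 cells/well in 6-well plates. Growth and viability by trypan blue counting; ID50 = concentration inhibiting growth by 50% of control.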

The species named for series [4] is Mus musculus. Description: In vitro inhibitory activity against L1210 leukemia cell line. The conditions noted are these: read-out: ID50 (the source's name). The series is classed as functional. The procedure, abridged: as §1
A short description of series [5]: Therapeutic effect against P388 leukemia in mice on days 1, 5 and 9 after administration of 1.6 mg/kg dose expressed as median survival time of treated and control mice (in vivo). Set-up: dose 1.6 mg/kg. The conditions noted are these: mouse. The series is classed as organism-based. The procedure, abridged: (§2)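 DBA2 mice implanted ip with 10^6 P388 cells on D0; drug given ip on D1, D5, D9. Groups of 7 treated mice, 10 untreated controls. Mice weighed daily; study ended D45. T/C (%) = median survival time of treated over control group.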

A short description of series [6]: Therapeutic effect against P388 leukemia in mice on days 1, 5 and 9 after administration of 5 mg/kg dose expressed as median survival time of treated and control mice (in vivo). The arrangement: dose 5 mg/kg. The note with it: mouse. The series is classed as organism-based. The method in brief:
as §2

Series [7] in a line: Therapeutic effect against P388 leukemia in mice on days 1, 5 and 9 after administration of 25 mg/kg dose expressed as median survival time of treated and control mice (in vivo). The series is classed as organism-based. Set-up: dose 25 mg/kg. The conditions noted are these: mouse. The procedure, abridged: as §2
Series [8] in a line: Therapeutic effect against P388 leukemia in mice on days 1, 5 and 9 after administration of 10 mg/kg dose expressed as median survival time of treated and control mice (in vivo). The note with it: mouse. It counts as organism-based. Set-up: dose 10 mg/kg. The procedure, abridged: as §2

The text below walks through data of ChEMBL document CHEMBL1126952, “Synthesis and antitumor properties of an anthraquinone bisubstituted by the copper chelating peptide Gly-Gly-L-His” (J Med Chem, 1993).

SMILES strings stand for the structures.

One may read the ΔTm as the shift of the melting midpoint relative to a reference.

`NCC(=O)NCC(=O)N[C@@H](Cc1c[nH]cn1)C(=O)NCCNc1ccc(NCCNC(=O)[C@@H](Cc2c[nH]cn2)NC(=O)CNC(=O)CN)c2c1C(=O)c1c(O)ccc(O)c1C2=O`: the ΔTm in series [1] came out at 17.1 °C.
Same read-out and setting: the figure for `NCCCC(NC(=O)[C@@H](Cc1c[nH]cn1)NC(=O)CNc1ccc(O)c2c1C(=O)c1c(O)ccc(O)c1C2=O)C(=O)O` (stereo partly drawn) is 11.3 °C.
Regarding `NCC(=O)NCC(=O)N[C@@H](Cc1c[nH]cn1)C(=O)NCCNc1ccc(NCCNC(=O)[C@H](Cc2c[nH]cn2)NC(=O)CNC(=O)CN)c2c1C(=O)c1c(O)ccc(O)c1C2=O` [listing 1 of 2 here], the CC50 in series [2] was found to be 70 nM. In addition, the IC50 in series [3] is 800 nM; in series [4], 50 nM.
Turning to `O=C1c2c(O)ccc(O)c2C(=O)c2c(NCCNCCO)ccc(NCCNCCO)c21` [MITOXANTRONE], in series [2], the CC50 was 7 nM. Also, the ΔTm in series [1] is 15.9 °C. In addition, the values for the IC50 in series [3] and in series [4] were 270 nM and 7 nM, respectively. The same compound returned a T/C in series [5] of 190.
Consider `NCC(=O)NCC(=O)N[C@@H](Cc1c[nH]cn1)C(=O)NCCNc1ccc(NCCNC(=O)[C@H](Cc2c[nH]cn2)NC(=O)CNC(=O)CN)c2c1C(=O)c1c(O)ccc(O)c1C2=O` [listing 2 of 2 here], for which the T/C is 140 in series [6], 230 in series [7] and 150 in series [8].
